# Rows were chosen to be rich in hits. Some 3.5% of all compounds tested hit in one or more screens of this group.
# MrgX1 ag: human MrgX1 receptor agonism, primary screen. B-score at 10 µM. actives 0.44% (n = 310,000). Q96LB2. MrgX1-HEK293 cells, Fluo-4 calcium fluorescence, agonist mode; stronger effect = higher value;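 active means calcium response B-score plate-corrected fluorescence ratio at least 3 library SD, with starting fluorescence B-score inside 5 SD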
# Target sequence (Q96LB2 whole entry, looked up): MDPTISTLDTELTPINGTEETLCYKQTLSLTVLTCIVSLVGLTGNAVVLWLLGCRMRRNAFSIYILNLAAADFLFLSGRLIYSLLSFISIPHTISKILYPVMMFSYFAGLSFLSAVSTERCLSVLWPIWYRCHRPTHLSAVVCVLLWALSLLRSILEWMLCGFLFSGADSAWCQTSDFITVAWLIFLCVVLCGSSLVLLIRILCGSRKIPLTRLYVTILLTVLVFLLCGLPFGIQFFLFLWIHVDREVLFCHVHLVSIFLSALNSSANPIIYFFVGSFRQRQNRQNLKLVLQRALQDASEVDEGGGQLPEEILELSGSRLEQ
#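 Test system: HEK293 cells stably expressing human MrgX1 receptor; Input: fifteen thousand cells per well; Dosing: compound delivered in addition one of three; Schedule: overnight seeding, then 1 h dark dye loading; Technique: Fluo-4 NW calcium fluorescence; Measure: B-scored fluorescence response ratio; Controls: positive and negative controls per plate.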
# MrgX1 antagonist: blocks BAM8-22 activation of human MrgX1 receptor. B-score at 10 µM. Q96LB2. MRGX1-HEK293 calcium flux, Fluo-4, BAM8-22 antagonism; stronger effect = lower value. actives 1.3% (n = 310,000);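 active means calcium-response B-score plate-corrected more than 3 library SD below zero, starting fluorescence within 5 deviations, no agonist response on first addition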;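 further: peak minus trough fluorescence over baseline after final BAM8-22 challenge near maximal dose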
# RGS4 pot: RGS4 potentiation or activation | HEK293 M3R/inducible RGS4, carbachol calcium flux Fluo4; stronger effect = lower value | actives 0.92% (n = 310,000) | B-score at 10 µM | AID 463111;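 active means B-score of the integrated calcium signal more than 4 SD below the library mean, with starting fluorescence not abnormally high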;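 further: negative B-score means reduced calcium response which marks RGS4 activation or potentiation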
#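 System: HEK293 FlpIn-TREx cells, stable M3R, doxycycline-inducible RGS4. Timing: overnight RGS4 induction, 30 min dye load 37 °C, 20 min compound RT. Also added: carbachol, ECmax concentration. Measured by: Fluo4 fluorescence kinetic imaging of calcium. Evaluation: integrated calcium ratio converted to B score.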
# MrgX1 PAM: human MrgX1 positive allosteric modulation, primary screen. Q96LB2. MrgX1-HEK293, Fluo-4 calcium flux, FDSS; stronger effect = higher value. B-score at 10 µM. actives 0.63% (n = 310,000). AID 588675;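 active means plate-corrected calcium response at least 3 library SD above typical, normal starting fluorescence, not activating the receptor alone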;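 further: compound read alongside a low EC10 to EC30 dose of BAM8-22 agonist; peak minus trough fluorescence over baseline measured at the second addition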
# RGS4 inh: human RGS4 inhibition; HEK293 M3R/RGS4 inducible, Fluo-4 calcium flux; stronger effect = higher value; triggered by carbachol at its EC20; actives 0.45% (n = 310,000); B-score at 10 µM;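 active means B-score, a plate-corrected calcium signal, over three deviations above library mean, with baseline fluorescence within five deviations of library mean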;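 further: RGS4 expression induced by doxycycline in cells with stable M3 receptor; B-score is computed from the integrated fluorescence ratio over baseline after carbachol; higher B-score means a larger calcium signal and so more RGS4 inhibition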
# Target sequence (P49798 whole entry, looked up): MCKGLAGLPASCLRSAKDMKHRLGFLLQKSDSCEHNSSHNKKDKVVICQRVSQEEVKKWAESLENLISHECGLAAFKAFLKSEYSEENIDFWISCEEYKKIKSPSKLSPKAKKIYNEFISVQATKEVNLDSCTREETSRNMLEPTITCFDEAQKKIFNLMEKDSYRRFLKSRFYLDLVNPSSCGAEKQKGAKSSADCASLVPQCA
# Active calls of the source: *; i = inactive; . = no result given.
SMILES,MrgX1 ag,MrgX1 antagonist,RGS4 pot,MrgX1 PAM,RGS4 inh
O=[N+]([O-])c1nn(-c2ccc3c(c2)OCCO3)n(O)c1=NC1CCN(Cc2ccccc2)CC1,i,-5.1*,i,i,i
Cn1cccc1/C=C1\CCC/C(=C\c2cccn2C)C1=O,38*,i,i,i,i
CCc1ccc(N=C2NC(=O)/C(=C/c3cc(OC)c(O)c(OC)c3)S2)cc1,i,-7.6*,i,i,i
CCN(CC)c1ccc2cc(C(=O)NCc3ccc(F)cc3)c(=N)oc2c1,37*,i,i,i,i
Cn1c(=O)[nH]c(=O)c2c1nc(N/N=C/C(Br)=C/c1ccccc1)n2CCO,i,i,i,i,i
CCc1nc(SCC(=O)N2CCCC2)c2c(=O)n(C)c(=O)n(C)c2n1,i,i,i,i,i
CC(C)c1ccc(/C=C/C(=O)Nc2ccc(CN3CCOCC3)cc2)cc1,i,i,-8.2*,i,i
COc1cc(OC)c(C=O)c(OC(=O)N2CCOCC2)c1,i,i,i,i,i
Cc1ccc(N=Cc2cc(Cl)cc(Cl)c2O)nc1,i,i,i,7.6*,i
O=[N+]([O-])c1cc([N+](=O)[O-])c(Oc2ccccc2F)cc1NN1CCCCC1,i,i,-7*,i,i
CCO[C@@H]1OC(C(=O)N2CCN(Cc3ccc4c(c3)OCO4)CC2)=C[C@H](c2coc3ccccc3c2=O)[C@H]1CCCO,i,-5.1*,i,i,i
CCOc1ccc(NCc2cccn2-c2nnc(N3CCC(C(=O)NCCCN4C(C)CCCC4C)CC3)s2)cc1 (stereo not given),i,i,-7.6*,i,i
COc1ccc(C(=O)NNC(=O)CSc2nc3c([nH]2)c(=O)n(C)c(=O)n3C)cc1,i,-4.6*,i,i,i
COc1ccc(NC(=S)N2CCN(S(=O)(=O)c3ccccc3)CC2)cc1,i,i,i,i,i
COC(=O)c1sc(N)c(C(=O)OC)c1COC(=O)C12CC3CC(CC(O)(C3)C1)C2,i,i,i,i,i
CN(C)S(=O)(=O)N(CC(=O)NCCSCc1ccc(Cl)cc1)c1ccccc1,i,-7.8*,i,i,i
C#CCOCCOCCOCCNc1nc(N2CCN(C(=O)CCCCCCCCCCNC(=O)[C@H]([C@@H](C)CC)n3cc(CCCCN=C(N)N)nn3)CC2)nc(N2CCN(C(=O)CCCCCCCCCCNC(=O)[C@H](CO)n3cc(CCCCCN)nn3)CC2)n1,151*,i,.,i,.
Cc1csc(N/N=C/c2ccc(O)c([N+](=O)[O-])c2)n1,i,-6*,i,i,i
COc1ccccc1CNC(=O)c1nn(-c2ccc(C)cc2)c(=O)c2c1c1ccccc1n2C,i,-8*,i,i,i
CCN1C(=O)/C(=C\c2ccc(-c3cccc(C(=O)OC)c3)o2)SC1=Nc1ccc(C(=O)O)cc1,i,-6.5*,i,i,i
CC(=O)Nc1ccc(S(=O)(=O)N2CCN(C(=O)c3ncoc3-c3ccccc3)CC2)cc1,.,.,i,.,i
Cc1cccc(N(C(=O)c2snc(C(N)=O)c2N)C(C(=O)NCC2CCCO2)c2ccc3ncccc3c2)c1 (stereo not given),i,i,i,i,i
Cc1ccc2c(c1)C=CC(C)(C)S2=O (stereo not given),i,i,i,i,i
CC/C(=N\N=C1\SC(C)C(=O)N1Cc1ccco1)c1ccccc1 (stereo not given),i,i,i,12*,i
CN(C)S(=O)(=O)c1ccc(C(=O)NCCC(=O)N2CCCC2)cc1,i,i,i,i,i
SMILES,MrgX1 ag,MrgX1 antagonist,RGS4 pot,MrgX1 PAM,RGS4 inh
Cc1ccc(C2=NS(=O)(=O)N(C)C(C(=O)Nc3cc(C)n(CC(=O)N4CCC(C)CC4)n3)=C2)cc1,i,i,i,i,i
C=CCn1c(SCC(=O)N2CCCCC2)nnc1-c1ccncc1,i,i,i,i,i
CC(CCc1ccccc1)NC(=O)C1CCC1 (stereo not given),i,i,i,i,i
CC(=O)OC1COC(OC2C(O)C(C)OC(OC3C(OC4CCC5(C)C(CCC6(C)C5CC=C5C7CC(C)(C)CCC7(C(=O)O)CCC56C)C4(C)CO)OCC(O)C3O)C2O)C(O)C1OC(C)=O (stereo not given),219*,i,.,i,.
COc1ccccc1CNN,i,i,i,8*,i
COc1cc(C)c(C)cc1S(=O)(=O)NC1CC(C)(C)NC(C)(C)C1,i,i,i,i,i
COc1ccc2c(/C=N/Nc3ccc(C(=O)O)cc3)c[nH]c2c1,32*,i,i,i,i
CCC(C)(C)NC(=O)C(c1ccc(OC)cc1)N(C(=O)CCC(=O)Nc1cc(C)on1)c1ccc2c(c1)OCO2 (stereo not given),i,i,i,i,i
CN1CCN(CCCOc2ccc(-c3ccccc3)cc2)CC1,i,i,-9.3*,i,i
Cc1cc(/C=C2\SC(=S)N(Cc3ccco3)C2=O)c(C)n1-c1ccccc1,i,-4.5*,i,i,i
COc1cc([N+](=O)[O-])cc(/C=C2/SC(=S)N(Cc3ccccc3)C2=O)c1O,43*,i,-7.6*,i,i
O=C(NN1C(=O)C2C3C=CC(C3)C2C1=O)c1ccncc1 (stereo not given),i,i,i,i,i
CS(=O)(=O)N1N=C(c2ccccc2)CC1c1ccc2nccnc2c1 (stereo not given),i,i,i,i,i
CCC1S/C(=N/N=C/c2ccco2)N(Cc2ccc(F)cc2)C1=O (stereo not given),i,i,i,i,i
Cc1cc(C)c2nc(N3CCC(C(=O)NCC4CCCO4)CC3)sc2c1 (stereo not given),i,i,i,i,i
CC1(C)N=C(N)N=C(N)N1c1ccccc1,i,i,i,i,i
COCCN(CCOC)C(=O)c1cc2sc3ccccc3c2s1,i,i,i,i,i
CCN1CCN(C(=O)c2ccc(Sc3ccccc3Cl)c([N+](=O)[O-])c2)CC1,i,i,i,i,i
O=C(Nc1nnc(CSCc2ccc(Cl)cc2)s1)c1cccc([N+](=O)[O-])c1,i,-9.5*,i,i,i
O=C1c2ccccc2-c2cccc(NS(=O)(=O)c3ccc(C(F)(F)F)cc3)c21,i,i,-7*,i,i
CC(=O)OCCn1c2nc(=O)[nH]c(=O)c-2nc2cc(C)c(C)cc21,i,i,-7.7*,i,i
CCCC(CCC(=O)NC1CCCCC1)C(=O)O (stereo not given),i,i,i,i,i
CC1OC(OC2C(OC3C(O[C@H]4CC[C@]5(C)C6C=C[C@]78OC[C@@]9(CC[C@@H](C)[C@H](C)C97)[C@H](O)C[C@@]8(C)[C@]6(C)CC[C@H]5C4(C)C)OC(C)C(O)C3O)OC(CO)C(O)C2O)C(O)C(O)C1O (stereo not given in full),.,.,-7.4*,.,i
